For six compounds, MIC and Ratio results are on record in ChEMBL document CHEMBL1944546, “Structure-activity relationships of novel alkylides: 3-O-arylalkyl clarithromycin derivatives with improved antibacterial activities” (2012).

In brackets after ≈: the same amount, converted by molar mass.

The test system of experiment [1] is Streptococcus pneumoniae. As to the kind of experiment: Antibacterial activity against erythromycin-susceptible Streptococcus pneumoniae ATCC 49619 by broth microdilution method. It counts as functional. Put shortly: (§1)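 MIC read by broth microdilution following CLSI (2010) guidance. The clinical isolates were identified by 16S rDNA sequencing and labelled by genotype and phenotype. S. aureus ATCC 29213 and S. pneumoniae ATCC 49619 were the control strains. Azithromycin, clarithromycin and 3-OH-clarithromycin were run as reference compounds.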

The subject of experiment [2] is Streptococcus pneumoniae. As to the kind of experiment: Antibacterial activity against penicillin-, constitutive MLS-resistant Streptococcus pneumoniae PU 11 by broth microdilution method. It counts as functional. The method, boiled down: (§2)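 MIC by broth microdilution following CLSI (2010) recommendations, using clinical isolates identified by 16S rDNA sequencing and labelled by genotype and phenotype. S. aureus ATCC 29213 and S. pneumoniae ATCC 49619 were run as control strains, and azithromycin, clarithromycin and 3-OH-clarithromycin were tested as reference agents.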
(Broth dilution looks for growth in wells or tubes with falling amounts of substance.)

Experiment [3] deals with Streptococcus pneumoniae. Nature of the experiment: Antibacterial activity against efflux,penicillin-susceptible Streptococcus pneumoniae PU 09 by broth microdilution method. It counts as functional. The method, boiled down:
as §1

The test system of experiment [4] is Streptococcus pneumoniae. As to the kind of experiment: Antibacterial activity against penicillin-susceptible, constitutive MLS-resistant Streptococcus pneumoniae PU 27 by broth microdilution method. Type of experiment: functional. The method, boiled down:
as §2

For experiment [5], the system named is Streptococcus dysgalactiae. Nature of the experiment: Antibacterial activity against efflux, erythromycin-resistant Streptococcus dysgalactiae A 1 by broth microdilution method. It counts as functional. Put shortly: as §2
The subject of experiment [6] is Streptococcus pyogenes. As to the kind of experiment: Antibacterial activity against constitutive MLS-resistant Streptococcus pyogenes A 2 by broth microdilution method. Type of experiment: functional. The method, boiled down:
as §2

Experiment [7] concerns Streptococcus pyogenes. Nature of the experiment: Antibacterial activity against erythromycin-susceptible Streptococcus pyogenes A 3 by broth microdilution method. Type of experiment: functional. The method, boiled down: as §1
Experiment [8] deals with Staphylococcus aureus. As to the kind of experiment: Antibacterial activity against erythromycin-susceptible Staphylococcus aureus ATCC 29213 by broth microdilution method. It counts as functional. Put shortly: as §1
Experiment [9] has as its system Staphylococcus aureus. As to the kind of experiment: Antibacterial activity against methicillin-, constitutive MLS-resistant […] by broth microdilution method. Type of experiment: functional. Put shortly:
as §2

In experiment [10] the test system is Staphylococcus aureus. Nature of the experiment: Antibacterial activity against methicillin-susceptible, inducible MLS-resistant Staphylococcus aureus PU 64 by broth microdilution method. It counts as functional. The method, boiled down:
as §2

Experiment [11] deals with Staphylococcus haemolyticus. As to the kind of experiment: Antibacterial activity against methicillin-resistant, coagulase-negative, constitutive MLS-resistant Staphylococcus haemolyticus PU 19 by broth microdilution method. It counts as functional. Put shortly: as §2
In experiment [12] the test system is Staphylococcus epidermidis. Nature of the experiment: Antibacterial activity against methicillin-susceptible, inducible MLS-resistant Staphylococcus epidermidis E1 by broth microdilution method. Type of experiment: functional. The method, boiled down:
as §2

Experiment [13] concerns Staphylococcus epidermidis. Nature of the experiment: Antibacterial activity against methicillin-resistant, constitutive MLS-resistant Staphylococcus epidermidis E2 by broth microdilution method. It counts as functional. The method, boiled down: as §2
Experiment [14] concerns Staphylococcus hominis. As to the kind of experiment: Antibacterial activity against methicillin-resistant, coagulase-negative, inducible MLS-resistant Staphylococcus hominis E3 by broth microdilution method. It counts as functional. The method, boiled down:
as §2

Experiment [15] has as its system Staphylococcus epidermidis. Nature of the experiment: Ratio of MIC for clarithromycin to compound for methicillin-susceptible, inducible MLS-resistant Staphylococcus epidermidis E1 by broth microdilution method. It counts as functional.
Experiment [16] relates to Staphylococcus epidermidis. As to the kind of experiment: Ratio of MIC for azithromycin to compound for methicillin-susceptible, inducible MLS-resistant Staphylococcus epidermidis E1 by broth microdilution method. It counts as functional.
Experiment [17] deals with Staphylococcus aureus. As to the kind of experiment: Antibacterial activity against methicillin-, inducible MLS-resistant Staphylococcus aureus PU 32 by broth microdilution method.
The test system of experiment [18] is Staphylococcus aureus. As to the kind of experiment: Antibacterial activity against methicillin-, inducible MLS-resistant […] by broth microdilution method. It counts as functional. The method, boiled down:
as §2

Experiment [19] has as its system Streptococcus pneumoniae. As to the kind of experiment: Ratio of MIC for clarithromycin to compound for efflux,penicillin-susceptible Streptococcus pneumoniae PU 09 by broth microdilution method. It counts as functional. Put shortly: (§3)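 MICs of the test compounds and of the reference macrolides (azithromycin, clarithromycin) were determined side by side by broth microdilution following CLSI (2010). The clinical isolates were identified by 16S rDNA sequencing and labelled by genotype and phenotype. S. aureus ATCC 29213 and S. pneumoniae ATCC 49619 served as control strains.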

Experiment [20] has as its system Streptococcus pneumoniae. As to the kind of experiment: Ratio of MIC for azithromycin to compound for efflux,penicillin-susceptible Streptococcus pneumoniae PU 09 by broth microdilution method. It counts as functional. The method, boiled down: as §3
Experiment [21] relates to Streptococcus dysgalactiae. As to the kind of experiment: Ratio of MIC for clarithromycin to compound for efflux, erythromycin-resistant Streptococcus dysgalactiae A 1 by broth microdilution method. Type of experiment: functional. The method, boiled down:
as §3

Experiment [22] concerns Streptococcus dysgalactiae. Nature of the experiment: Ratio of MIC for azithromycin to compound for efflux, erythromycin-resistant Streptococcus dysgalactiae A 1 by broth microdilution method. It counts as functional. The method, boiled down: as §3
The subject of experiment [23] is Staphylococcus hominis. Nature of the experiment: Ratio of MIC for clarithromycin to compound for methicillin-resistant, coagulase-negative, inducible MLS-resistant Staphylococcus hominis E3 by broth microdilution method. Type of experiment: functional. The method, boiled down:
as §3

The test system of experiment [24] is Staphylococcus hominis. Nature of the experiment: Ratio of MIC for azithromycin to compound for methicillin-resistant, coagulase-negative, inducible MLS-resistant Staphylococcus hominis E3 by broth microdilution method. Type of experiment: functional. Put shortly: as §3

`CC[C@H]1OC(=O)[C@H](C)[C@@H](O/C=C\Cc2cncnc2)[C@H](C)[C@@H](O[C@@H]2O[C@H](C)C[C@H](N(C)C)[C@H]2O)[C@](C)(OC)C[C@@H](C)C(=O)[C@H](C)[C@@H](O)[C@]1(C)O`: the minimal inhibitory concentration (MIC) is 1 µg/mL (≈ 1.41 µM) in [1]; more than 256 µg/mL in experiment [2]; 1 µg/mL (≈ 1.41 µM) in [3]; 32 µg/mL (≈ 45.2 µM) in experiment [4]; 4 µg/mL (≈ 5.65 µM) in experiment [5]; more than 256 µg/mL in experiment [6]. The minimal inhibitory concentration (MIC) in [7] is 4 µg/mL (≈ 5.65 µM); in experiment [8], 8 µg/mL (≈ 11.3 µM); in experiment [9], more than 256 µg/mL; in experiment [10], 8 µg/mL (≈ 11.3 µM); in experiment [11] it was more than 256 µg/mL; in experiment [12], 4 µg/mL (≈ 5.65 µM). In addition, the MIC in experiment [13] is more than 256 µg/mL; in experiment [14] it was 8 µg/mL (≈ 11.3 µM); in experiment [17], 4 µg/mL (≈ 5.65 µM). The Ratio in experiment [15] and in experiment [16] was more than 16 throughout.
Consider `CC[C@H]1OC(=O)[C@H](C)[C@@H](OCC#Cc2cncnc2)[C@H](C)[C@@H](O[C@@H]2O[C@H](C)C[C@H](N(C)C)[C@H]2O)[C@](C)(OC)C[C@@H](C)/C(=N\O)[C@H](C)[C@@H](O)[C@]1(C)O`, for which the minimal inhibitory concentration (MIC) in experiment [1], in experiment [2], in experiment [3], in experiment [4], in [5] and in experiment [6] was more than 256 µg/mL in each case. The MIC in experiment [7], in [8], in experiment [9], in experiment [10], in experiment [11] and in experiment [12] was more than 256 µg/mL throughout. Besides, the MIC in experiment [13], in experiment [14] and in [17] was more than 256 µg/mL in each case.
Consider `CC[C@H]1OC(=O)[C@H](C)[C@@H](OCCCc2cncnc2)[C@H](C)[C@@H](O[C@@H]2O[C@H](C)C[C@H](N(C)C)[C@H]2O)[C@](C)(OC)C[C@@H](C)/C(=N\O)[C@H](C)[C@@H](O)[C@]1(C)O`, for which the minimum inhibitory concentration (MIC) is 1 µg/mL (≈ 1.38 µM) in [1]; more than 256 µg/mL in experiment [2]; 2 µg/mL (≈ 2.76 µM) in experiment [3]; 64 µg/mL (≈ 88.3 µM) in experiment [4]; 2 µg/mL (≈ 2.76 µM) in [5]; more than 256 µg/mL in experiment [6]. Moreover, the MIC was 0.5 µg/mL (≈ 0.69 µM) in experiment [7]; 8 µg/mL (≈ 11 µM) in experiment [8]; more than 256 µg/mL in experiment [9]; 8 µg/mL (≈ 11 µM) in [10]; more than 256 µg/mL in experiment [11]; 16 µg/mL (≈ 22.1 µM) in experiment [12]. The values for the MIC in experiment [13], in experiment [14] and in experiment [17] were more than 256 µg/mL, more than 256 µg/mL and 8 µg/mL (≈ 11 µM), respectively. The Ratio in experiment [15] and in experiment [16] was more than 16 in each case.
With `CC[C@H]1OC(=O)[C@H](C)[C@@H](O/C=C\Cc2cncnc2)[C@H](C)[C@@H](O[C@@H]2O[C@H](C)C[C@H](N(C)C)[C@H]2O)[C@](C)(OC)C[C@@H](C)/C(=N\O)[C@H](C)[C@H]2OC(=O)O[C@@]21C`, the MIC in experiment [1] was 0.032 µg/mL (≈ 0.0427 µM); in [2] it was more than 256 µg/mL; in experiment [3], 0.125 µg/mL (≈ 0.167 µM); in [4], 1 µg/mL (≈ 1.34 µM); in [5] it was 0.125 µg/mL (≈ 0.167 µM); in experiment [6], more than 256 µg/mL. Further, the MIC in experiment [7] was 0.016 µg/mL (≈ 0.0214 µM); in experiment [8] it was 0.5 µg/mL (≈ 0.668 µM); in experiment [18], 0.25 µg/mL (≈ 0.334 µM); in [9], more than 256 µg/mL; in experiment [10], 0.25 µg/mL (≈ 0.334 µM); in experiment [11], more than 256 µg/mL. Moreover, the MIC was 0.25 µg/mL (≈ 0.334 µM) in experiment [12], more than 256 µg/mL in [13] and 0.25 µg/mL (≈ 0.334 µM) in experiment [14]. Moreover, the Ratio came to 1024 in [15]; 1024 in experiment [16]; 32 in experiment [19]; 32 in experiment [20]; 32 in [21]; 32 in experiment [22]. In addition, the Ratio in experiment [23] and in [24] was 1024 in each case.
For the compound `CC[C@H]1OC(=O)[C@H](C)[C@@H](OC/C=C/c2cncnc2)[C@H](C)[C@@H](O[C@@H]2O[C@H](C)C[C@H](N(C)C)[C@H]2O)[C@](C)(OC)C[C@@H](C)/C(=N\O)[C@H](C)[C@@H](O)[C@]1(C)O`, the minimum inhibitory concentration (MIC) was 16 µg/mL (≈ 22.1 µM) in experiment [1]; more than 256 µg/mL in experiment [2]; 32 µg/mL (≈ 44.3 µM) in experiment [3]; 128 µg/mL (≈ 177 µM) in experiment [4]; 16 µg/mL (≈ 22.1 µM) in [5]; more than 256 µg/mL in experiment [6]. The minimum inhibitory concentration (MIC) in experiment [7] is 8 µg/mL (≈ 11.1 µM); in [8], more than 256 µg/mL; in experiment [9], more than 256 µg/mL; in experiment [10], more than 256 µg/mL; in [11], more than 256 µg/mL; in experiment [12], more than 256 µg/mL. In addition, the minimum inhibitory concentration (MIC) in experiment [13], in experiment [14] and in [17] was more than 256 µg/mL each time.
Consider `CC[C@H]1OC(=O)[C@H](C)[C@@H](OC/C=C/c2cncnc2)[C@H](C)[C@@H](O[C@@H]2O[C@H](C)C[C@H](N(C)C)[C@H]2O)[C@](C)(OC)C[C@@H](C)C(=O)[C@H](C)[C@@H](O)[C@]1(C)O`, for which the MIC in [1] is 8 µg/mL (≈ 11.3 µM); in experiment [2] it was 128 µg/mL (≈ 181 µM); in experiment [3], 16 µg/mL (≈ 22.6 µM); in experiment [4] it was 128 µg/mL (≈ 181 µM); in experiment [5], 16 µg/mL (≈ 22.6 µM); in [6], more than 256 µg/mL. The minimum inhibitory concentration (MIC) in experiment [7] is 8 µg/mL (≈ 11.3 µM); in experiment [8] it was more than 256 µg/mL; in experiment [9], more than 256 µg/mL; in experiment [10], more than 256 µg/mL; in experiment [11], more than 256 µg/mL; in experiment [12], more than 256 µg/mL. Moreover, the MIC in [13], in experiment [14] and in [17] was more than 256 µg/mL in each case.

Broadly, the MIC is the lowest concentration that inhibits growth of the organism. Read a low MIC as inhibition by little substance.
